Results on ten molecules are retold here after ChEMBL document CHEMBL1133013, “Structure-activity relationships and pharmacokinetic analysis for a series of potent, systemically available biphenylsulfonamide matrix metalloproteinase inhibitors” (J Med Chem, 2000).

The structures appear in SMILES notation.

Data set [1] can be described thus: Half life (t1/2) in rats following a single 5 mg/kg oral cassette gavage dose. The note with it: rat, in vivo. In kind it is ADME, organism-based. The arrangement: dose 5 mg/kg, route oral. In a few lines:
(§1)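 Cassette of 5–7 compounds given together as one oral gavage, 5 mg/kg per compound, methyl cellulose suspension, 3 fasted male Wistar rats (80-90 days old). Heparinized plasma taken by jugular cannula predose to 48 h. LC-MS/MS with LLOQ 10 ng/mL. Noncompartmental analysis of individual rats: Cmax/tmax as observed, t1/2 = 0.693/λz, trapezoidal AUC(0-tldc) extrapolated to infinity.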

The target in data set [2] is 72 kDa type IV collagenase (Homo sapiens, UniProt P08253). Briefly: In vitro inhibition of matrix metalloprotease-2 (MMP-2).
Data set [3] in a line: AUC in rats following a single 5 mg/kg oral cassette gavage dose. The conditions noted are these: rat, plasma, read-out: AUC 0-tldc. In kind it is ADME, organism-based. The arrangement: dose 5 mg/kg, route oral. The gist of the method: as §1
Data set [4] is described as follows: Time to maximal concentration (tmax) in rats following a single 5 mg/kg oral cassette gavage dose. In kind it is ADME, organism-based. Set-up: dose 5 mg/kg, route oral. The conditions noted are these: rat, in vivo. In a few lines: as §1
Data set [5] in a line: Pharmacokinetic parameters in rats following a single 5 mg/kg oral cassette gavage dose. Type of data set: ADME, organism-based. Set-up: dose 5 mg/kg, route oral. The note with it: rat, in vivo, read-out: AUC 0-infinity. The gist of the method: as §1
Another data set addresses Collagenase 3 (Homo sapiens, UniProt P45452).
A short description of data set [6]: Concentration in rat plasma 24 hours after single 5 mg/kg oral cassette gavage dose. The conditions noted are these: read-out: C24. In kind it is ADME, organism-based. Set-up: dose 5 mg/kg, route oral.
Data set [7] addresses Matrix metalloproteinase-9 (Homo sapiens, UniProt P14780). In words: In vitro inhibition of matrix metalloprotease-9 (MMP-9).
Another data set addresses T1, Matrilysin (Homo sapiens, UniProt P09237).
T1 sequence (P09237 whole entry): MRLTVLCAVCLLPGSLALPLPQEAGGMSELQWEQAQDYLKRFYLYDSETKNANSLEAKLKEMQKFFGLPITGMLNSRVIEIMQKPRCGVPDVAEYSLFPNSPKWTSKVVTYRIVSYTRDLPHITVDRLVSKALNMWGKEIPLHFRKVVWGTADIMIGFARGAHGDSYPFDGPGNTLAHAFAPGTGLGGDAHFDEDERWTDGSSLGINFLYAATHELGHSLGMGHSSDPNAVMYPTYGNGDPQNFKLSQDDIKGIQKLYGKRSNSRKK
In words: In vitro inhibition of matrix metalloprotease-7 (MMP-7).

The target in a further data set is Stromelysin-1 (Homo sapiens, UniProt P08254). Briefly: In vitro inhibition of recombinant human matrix metalloprotease-3 (MMP-3).
The target in another data set is T2, Interstitial collagenase (Homo sapiens, UniProt P03956).
T2 sequence (P03956 whole entry): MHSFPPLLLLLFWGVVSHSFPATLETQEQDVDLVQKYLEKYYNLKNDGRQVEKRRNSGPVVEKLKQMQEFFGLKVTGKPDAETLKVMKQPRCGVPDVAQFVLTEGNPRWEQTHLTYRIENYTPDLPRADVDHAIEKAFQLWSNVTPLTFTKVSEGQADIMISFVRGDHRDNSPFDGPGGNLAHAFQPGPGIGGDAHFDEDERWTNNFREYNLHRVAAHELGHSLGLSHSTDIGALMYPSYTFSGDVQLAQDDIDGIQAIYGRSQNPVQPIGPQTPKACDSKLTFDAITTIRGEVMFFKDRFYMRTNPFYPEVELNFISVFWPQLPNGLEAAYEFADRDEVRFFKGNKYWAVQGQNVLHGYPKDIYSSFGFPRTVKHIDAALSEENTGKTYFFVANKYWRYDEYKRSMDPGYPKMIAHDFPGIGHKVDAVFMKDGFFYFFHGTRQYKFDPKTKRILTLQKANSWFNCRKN
In words: In vitro inhibition of human recombinant matrix metalloprotease-1 (MMP-1).

A short description of data set [8]: Cmax in rat plasma after single 5 mg/kg oral cassette gavage dose. Set-up: dose 5 mg/kg, route oral. In kind it is ADME, organism-based. In a few lines: as §1

Matrix metalloproteinase-9, sequence (P14780 whole entry): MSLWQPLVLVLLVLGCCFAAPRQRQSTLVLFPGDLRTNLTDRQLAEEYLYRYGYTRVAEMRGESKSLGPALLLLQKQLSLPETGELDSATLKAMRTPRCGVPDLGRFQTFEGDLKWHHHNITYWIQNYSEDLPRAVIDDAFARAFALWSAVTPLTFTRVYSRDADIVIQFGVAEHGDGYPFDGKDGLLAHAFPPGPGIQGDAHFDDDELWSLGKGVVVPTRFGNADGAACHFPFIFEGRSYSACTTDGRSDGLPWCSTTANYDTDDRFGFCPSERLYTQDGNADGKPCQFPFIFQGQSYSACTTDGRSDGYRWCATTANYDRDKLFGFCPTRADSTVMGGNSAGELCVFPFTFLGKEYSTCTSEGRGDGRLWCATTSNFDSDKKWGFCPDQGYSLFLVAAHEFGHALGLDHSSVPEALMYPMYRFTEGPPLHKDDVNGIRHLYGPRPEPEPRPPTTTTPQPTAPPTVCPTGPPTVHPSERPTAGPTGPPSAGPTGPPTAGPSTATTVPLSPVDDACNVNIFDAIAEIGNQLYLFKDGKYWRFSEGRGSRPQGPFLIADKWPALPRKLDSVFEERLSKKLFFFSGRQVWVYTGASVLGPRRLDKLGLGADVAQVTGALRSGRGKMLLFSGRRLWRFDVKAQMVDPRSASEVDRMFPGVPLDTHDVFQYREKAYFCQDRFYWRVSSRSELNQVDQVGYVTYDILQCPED
Stromelysin-1, sequence (P08254 whole entry): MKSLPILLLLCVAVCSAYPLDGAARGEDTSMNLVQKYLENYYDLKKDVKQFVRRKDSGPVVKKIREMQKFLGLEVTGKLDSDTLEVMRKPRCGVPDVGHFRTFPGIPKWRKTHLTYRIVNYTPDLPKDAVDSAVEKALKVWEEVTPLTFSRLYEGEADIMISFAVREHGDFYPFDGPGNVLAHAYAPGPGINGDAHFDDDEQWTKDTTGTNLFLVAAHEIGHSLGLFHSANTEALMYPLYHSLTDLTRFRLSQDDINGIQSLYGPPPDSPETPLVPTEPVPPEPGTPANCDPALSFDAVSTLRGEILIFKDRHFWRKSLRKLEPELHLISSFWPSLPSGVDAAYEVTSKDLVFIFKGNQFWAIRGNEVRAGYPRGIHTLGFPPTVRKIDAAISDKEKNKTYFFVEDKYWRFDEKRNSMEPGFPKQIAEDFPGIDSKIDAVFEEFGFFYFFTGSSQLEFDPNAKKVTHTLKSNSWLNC
72 kDa type IV collagenase, sequence (P08253 whole entry): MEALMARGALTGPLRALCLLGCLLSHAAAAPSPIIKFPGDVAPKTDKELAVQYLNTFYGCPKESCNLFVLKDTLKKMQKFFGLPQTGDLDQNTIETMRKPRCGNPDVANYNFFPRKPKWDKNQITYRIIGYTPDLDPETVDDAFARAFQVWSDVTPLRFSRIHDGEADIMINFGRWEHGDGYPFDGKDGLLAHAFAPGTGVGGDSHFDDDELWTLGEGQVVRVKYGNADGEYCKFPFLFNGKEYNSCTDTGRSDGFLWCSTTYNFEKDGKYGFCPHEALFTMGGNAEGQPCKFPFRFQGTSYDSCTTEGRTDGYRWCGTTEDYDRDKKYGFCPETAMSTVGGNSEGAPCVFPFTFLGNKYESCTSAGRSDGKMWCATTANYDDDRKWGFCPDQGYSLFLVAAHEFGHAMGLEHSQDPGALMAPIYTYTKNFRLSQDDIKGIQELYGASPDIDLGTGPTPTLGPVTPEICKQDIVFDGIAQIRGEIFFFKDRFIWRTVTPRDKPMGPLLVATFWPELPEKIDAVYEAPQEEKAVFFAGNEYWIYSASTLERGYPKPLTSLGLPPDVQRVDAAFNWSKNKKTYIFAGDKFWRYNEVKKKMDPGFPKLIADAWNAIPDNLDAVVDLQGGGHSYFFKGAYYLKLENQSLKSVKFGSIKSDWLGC

With `O=C(O)CNS(=O)(=O)c1ccc(-c2ccc(Br)cc2)cc1`, the half-life in data set [1] is 15.6 h. Moreover, the IC50 in [2] turned out to be 4 nM; on Collagenase 3 it was 26 nM; in data set [7], 6700 nM; on Matrilysin it was 77000 nM; on Stromelysin-1 it was 10 nM; on Interstitial collagenase it was 50000 nM. In addition, the AUC in data set [3] was 276 µg·h/mL; in data set [5], 316 µg·h/mL. Besides, the Tmax in data set [4] amounted to 8 h. The concentration at 24 h in [6] stood at 5670 ng/mL. Moreover, in [8], the highest level (Cmax) was 9960 ng/mL.

As to `CC(C)[C@@H](NS(=O)(=O)c1ccc(-c2ccc(C#N)cc2)cc1)C(=O)O`, the half-life in data set [1] is 12.8 h. Besides, the IC50 in data set [2] turned out to be 7 nM; against Collagenase 3, 53 nM; in [7], 3800 nM; at Matrilysin it was 19000 nM; at Stromelysin-1, 5 nM; at Interstitial collagenase it was 14000 nM. Further, the AUC amounted to 256 µg·h/mL in data set [3] and 277 µg·h/mL in [5]. In addition, the Tmax in data set [4] was found to be 1.33 h. For the same molecule, the concentration at 24 h in [6] amounted to 4490 ng/mL. Moreover, in data set [8], the highest level (Cmax) was 12200 ng/mL.

The molecule `CC(C)[C@H](NS(=O)(=O)c1ccc(-c2ccc(Cl)cc2)cc1)C(=O)O` gave a half-life in data set [1] of 34.1 h. Besides, the IC50 stood at 11 nM in data set [2]; 48 nM against Collagenase 3; 16000 nM in data set [7]; 7500 nM against Matrilysin; 9 nM on Stromelysin-1; 6500 nM at Interstitial collagenase. Moreover, the AUC in data set [3] was found to be 170 µg·h/mL; in [5], 427 µg·h/mL. The Tmax in [4] is 0.5 h. The concentration at 24 h in [6] was found to be 4020 ng/mL. In data set [8], the Cmax is 8860 ng/mL.

Molecule `Cc1ccc(-c2ccc(S(=O)(=O)N[C@H](C(=O)O)C(C)C)cc2)cc1` gave a half-life in [1] of 0.403 h. In addition, the IC50 stood at 2 nM in data set [2]; 11 nM against Collagenase 3; 3900 nM in data set [7]; 4500 nM against Matrilysin; 3 nM on Stromelysin-1; 2200 nM at Interstitial collagenase. For the same molecule, the results for the AUC in data set [3] and in data set [5] were 2.25 µg·h/mL and 2.37 µg·h/mL, respectively. For the same molecule, the Tmax in data set [4] was 0.5 h. For the same molecule, the concentration at 24 h in [6] is under 10 ng/mL. In data set [8], the Cmax was found to be 3070 ng/mL.

`O=C(O)C(CCSCc1ccccc1)NS(=O)(=O)c1ccc(-c2ccc(Br)cc2)cc1` (stereo not given): the half-life in [1] was 12.5 h. In addition, the IC50 is 7 nM in data set [2]; 36 nM on Collagenase 3; 10000 nM in data set [7]; 36000 nM against Matrilysin; 22 nM on Stromelysin-1; 56000 nM on Interstitial collagenase. Moreover, the figures for the AUC in data set [3] and in data set [5] were 119 µg·h/mL and 132 µg·h/mL, respectively. For the same molecule, the Tmax in data set [4] is 1.33 h. Also, the concentration at 24 h in data set [6] is 1530 ng/mL. The molecule further showed a Cmax in data set [8] of 11600 ng/mL.

With `CC(C)[C@H](NS(=O)(=O)c1ccc(-c2ccc(Br)cc2F)cc1)C(=O)O`, the half-life in [1] was 117 h. In addition, the IC50 in [2] worked out at 5 nM; against Collagenase 3 it was 7 nM; in data set [7], 4900 nM; at Matrilysin it was 2100 nM; at Stromelysin-1, 16 nM; at Interstitial collagenase, 3600 nM. For the same molecule, the AUC in data set [3] was 1360 µg·h/mL; in data set [5] it was 4040 µg·h/mL. In addition, in data set [4], the Tmax turned out to be 1.88 h. The concentration at 24 h in [6] turned out to be 21300 ng/mL. In data set [8], this molecule came in with a Cmax of 28500 ng/mL.

`CC(C)[C@@H](NS(=O)(=O)c1ccc(-c2ccc(Br)cc2)cc1)C(=O)NO`: the half-life in [1] is 6.78 h. Besides, the IC50 was 1 nM in data set [2]; 2 nM against Collagenase 3; 18 nM in [7]; 140 nM against Matrilysin; 5 nM at Stromelysin-1; 110 nM at Interstitial collagenase. In addition, the figures for the AUC in data set [3] and in data set [5] were 5.73 µg·h/mL and 5.86 µg·h/mL, respectively. The Tmax in data set [4] stood at 0.33 h. Further, in [6], the concentration at 24 h worked out at 10 ng/mL. Besides, the Cmax in data set [8] came out at 5930 ng/mL.

In turn, `CC(C)[C@H](NS(=O)(=O)c1ccc(-c2ccc(F)cc2)cc1)C(=O)O` gave a half-life in [1] of 45.5 h. Besides, the IC50 was found to be 39 nM in data set [2]; 43 nM against Collagenase 3; 64000 nM in data set [7]; 4800 nM at Matrilysin; 10 nM on Stromelysin-1; 4200 nM at Interstitial collagenase. For the same molecule, the AUC in data set [3] is 670 µg·h/mL; in [5], 1020 µg·h/mL. Further, the Tmax in data set [4] worked out at 2.75 h. In addition, the concentration at 24 h in [6] was found to be 11300 ng/mL. The molecule further registered a Cmax in data set [8] of 18700 ng/mL.

Molecule `CC(C)[C@H](NS(=O)(=O)c1ccc(-c2ccccc2)cc1)C(=O)O` had a half-life in data set [1] of 3.35 h. In addition, the IC50 in data set [2] was 40 nM; at Collagenase 3 it was 62 nM; in [7], 26000 nM; on Matrilysin, 71000 nM; at Stromelysin-1, 38 nM; on Interstitial collagenase it was 5400 nM. The AUC in data set [3] amounted to 12.1 µg·h/mL; in data set [5] it was 3.6 µg·h/mL. In addition, the Tmax in data set [4] worked out at 0.5 h. Further, the concentration at 24 h in data set [6] stood at 39 ng/mL. This molecule also showed a Cmax in data set [8] of 5180 ng/mL.

The molecule `CC(C)[C@H](NS(=O)(=O)c1ccc(-c2ccc(C#N)cc2)cc1)C(=O)O` had a half-life in data set [1] of 12.5 h. The IC50 in [2] stood at 33 nM; against Collagenase 3, 37 nM; in data set [7], 59000 nM; at Matrilysin, 7000 nM; on Stromelysin-1, 6 nM; on Interstitial collagenase, 18000 nM. Besides, the AUC in data set [3] was 289 µg·h/mL; in [5], 363 µg·h/mL. Also, the time to peak (Tmax) in data set [4] was 2.67 h. In [6], the concentration at 24 h came out at 5480 ng/mL. For the same molecule, the Cmax in [8] was 17100 ng/mL.

A word on the half-life: it is how long it takes for the measured level to halve. The term IC50 denotes the midpoint of a concentration-inhibition curve. Broadly, the AUC is the area under the concentration-time curve, a measure of exposure. Usually Tmax stands for the time from dosing to the highest level. For orientation: Cmax means the highest concentration seen after dosing.
